Results: ChEMBL document CHEMBL1158621, “Tricyclic sulfones as orally active gamma-secretase inhibitors: synthesis and structure-activity relationship studies” (Bioorg Med Chem Lett, 2010)
The source made the active and inactive calls. No cut-off for these calls is given here.

Legend:
[1] = Inhibition of gamma-secretase-mediated cleavage of human APP Swedish and London mutation expressed in HEK293 cells assessed as reduction in amyloid beta40 production after 4 hrs by ECL technology; assay type: cell-based
In short: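 HEK293 cells expressing human APP with Swedish and London mutations were given fresh medium and incubated with inhibitor for 4 h. Ab40 was measured in 10 microliters of conditioned medium by ECL. Values are means of n = 2.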

[2] = Inhibition of gamma-secretase-mediated cleavage of human APP Swedish and London mutation expressed in HEK293 cell membrane; assay type: cell-based
[3] = Inhibition of gamma-secretase-mediated cleavage of human APP Swedish and London mutation expressed in HEK293 cells assessed as reduction in amyloid beta42 production after 4 hrs by ECL technology; assay type: cell-based
[4] = Drug level in rat brain at 10 mg/kg, po after 6 hrs; assay type: ADME, organism-based; design: dose 10 mg/kg, route oral; details: read-out: Drug uptake
[5] = Ratio of drug level in brain to plasma in rat at 10 mg/kg, po; assay type: ADME, organism-based; design: dose 10 mg/kg, route oral
[6] = Permeability across human Caco-2 cells; assay type: ADME, cell-based; details: read-out: permeability
[7] = biological target: Voltage-gated inwardly rectifying potassium channel KCNH2 (Homo sapiens, UniProt Q12809); experiment: Inhibition of human ERG at 30 uM
Sequence of Voltage-gated inwardly rectifying potassium channel KCNH2 (Q12809 whole entry): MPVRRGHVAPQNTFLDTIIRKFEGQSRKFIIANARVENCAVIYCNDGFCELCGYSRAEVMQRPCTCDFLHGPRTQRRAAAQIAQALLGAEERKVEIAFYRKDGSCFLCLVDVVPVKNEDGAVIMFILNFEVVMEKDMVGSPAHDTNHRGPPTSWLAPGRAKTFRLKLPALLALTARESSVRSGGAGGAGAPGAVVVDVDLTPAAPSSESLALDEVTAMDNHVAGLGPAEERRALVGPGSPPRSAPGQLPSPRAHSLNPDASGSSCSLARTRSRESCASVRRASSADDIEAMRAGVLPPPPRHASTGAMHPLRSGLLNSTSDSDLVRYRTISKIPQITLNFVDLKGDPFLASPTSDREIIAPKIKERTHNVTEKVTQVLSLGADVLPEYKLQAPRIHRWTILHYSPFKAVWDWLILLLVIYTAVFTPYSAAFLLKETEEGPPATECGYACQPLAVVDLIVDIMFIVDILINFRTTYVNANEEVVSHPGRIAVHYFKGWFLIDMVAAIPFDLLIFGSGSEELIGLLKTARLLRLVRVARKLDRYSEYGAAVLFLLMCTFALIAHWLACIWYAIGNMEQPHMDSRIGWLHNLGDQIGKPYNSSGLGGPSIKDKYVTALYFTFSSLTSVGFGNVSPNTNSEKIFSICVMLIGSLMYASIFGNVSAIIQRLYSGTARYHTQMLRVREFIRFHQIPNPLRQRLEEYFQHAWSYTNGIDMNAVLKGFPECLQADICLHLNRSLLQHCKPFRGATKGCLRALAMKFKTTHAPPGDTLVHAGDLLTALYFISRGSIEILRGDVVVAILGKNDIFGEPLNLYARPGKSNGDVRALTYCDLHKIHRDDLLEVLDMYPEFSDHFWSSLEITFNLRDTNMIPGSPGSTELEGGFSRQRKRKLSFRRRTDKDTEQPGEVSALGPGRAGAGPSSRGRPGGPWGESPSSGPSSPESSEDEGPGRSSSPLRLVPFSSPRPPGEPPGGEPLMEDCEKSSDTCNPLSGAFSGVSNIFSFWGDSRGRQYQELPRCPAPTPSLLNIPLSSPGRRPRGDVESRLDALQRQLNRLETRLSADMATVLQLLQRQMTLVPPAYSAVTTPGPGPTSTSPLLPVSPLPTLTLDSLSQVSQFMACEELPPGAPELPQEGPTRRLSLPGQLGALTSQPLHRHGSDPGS

Cytochrome P450 3A4 = Cytochrome P450 3A4 (Homo sapiens, UniProt P08684); experiment: Inhibition of CYP3A4 preincubated for 30 mins; assay type: ADME
Sequence of Cytochrome P450 3A4 (P08684 whole entry): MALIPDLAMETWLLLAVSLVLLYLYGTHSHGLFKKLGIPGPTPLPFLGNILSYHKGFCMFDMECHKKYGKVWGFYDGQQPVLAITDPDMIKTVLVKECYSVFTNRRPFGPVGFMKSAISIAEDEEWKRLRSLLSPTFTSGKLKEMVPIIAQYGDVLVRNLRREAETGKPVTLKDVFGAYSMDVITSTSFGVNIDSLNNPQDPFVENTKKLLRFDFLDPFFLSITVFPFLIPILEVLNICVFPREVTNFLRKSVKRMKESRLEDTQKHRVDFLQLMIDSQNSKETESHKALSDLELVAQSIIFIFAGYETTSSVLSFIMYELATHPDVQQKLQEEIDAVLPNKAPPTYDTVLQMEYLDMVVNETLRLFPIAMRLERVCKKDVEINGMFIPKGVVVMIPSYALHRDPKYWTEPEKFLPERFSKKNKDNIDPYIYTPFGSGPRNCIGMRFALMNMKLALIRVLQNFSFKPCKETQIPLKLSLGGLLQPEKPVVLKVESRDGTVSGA
In short: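 CYP3A4 inhibition was determined after the compound was pre-incubated for 30 min.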

[8] = AUC in rat at 10 mg/kg, po after 6 hrs; assay type: ADME, organism-based; design: time < 6 hr, dose 10 mg/kg, route oral; details: plasma
In short: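 Rats were dosed orally at 10 mpk in 20% HPBCD. AUC was measured over 6 h by the cassette-accelerated rapid rat screen (CARRS).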

[9] = Binding affinity to p-glycoprotein
Mus musculus [10] = experiment: Reduction of amyloid beta40 level in non-transgenic mouse brain at 10 mg/kg, po after 3 hrs; assay type: functional
Mus musculus [11] = experiment: Reduction of amyloid beta40 level in non-transgenic mouse plasma at 10 mg/kg, po after 3 hrs; assay type: functional
Homo sapiens = species: Homo sapiens; experiment: Protein binding in human plasma; details: read-out: PPB (converted)

| Compound | IC50 [1] [nM] | IC50 [2] [nM] | IC50 [3] [nM] | also measured |
| --- | --- | --- | --- | --- |
| CCS(=O)(=O)NC[C@@H]1CCC[C@@]2(S(=O)(=O)c3ccc(Cl)cc3)c3c(F)ccc(F)c3OC[C@@H]12 | 4 | 1.6 | 2 |  |
| O=S(=O)(NC[C@@H]1CCC[C@@]2(S(=O)(=O)c3ccc(C(F)(F)F)cc3)c3c(F)ccc(F)c3OC[C@@H]12)C(F)(F)F | 40.6 | 41.7 | 18.7 | concentration at 6 h [4]: 91 ng/g; Kp [5]: 1.01; Papp [6]: 23 ×10⁻⁶ cm/s; inhibition (INH) [7]: Not Active; IC50 (Cytochrome P450 3A4): > 30000 nM; AUC at 6 h [8]: 702 ng·h/mL; Activity [9]: inactive; inhibition in vivo at 10 mg/kg (Mus musculus [10]): 71%; inhibition in vivo at 10 mg/kg (Mus musculus [11]): 101%; fraction unbound (Homo sapiens): 0.001 |
| CN1CCN(C[C@@H]2CCC[C@@]3(S(=O)(=O)c4ccc(C(F)(F)F)cc4)c4c(F)ccc(F)c4OC[C@@H]23)S1(=O)=O | 23 | 68 | 13 |  |
| CCN(C[C@@H]1CCC[C@@]2(S(=O)(=O)c3ccc(Cl)cc3)c3c(F)ccc(F)c3OC[C@@H]12)S(=O)(=O)CC | 15 | 16 | 7 |  |
| CCOC(=O)CCS(=O)(=O)NC[C@@H]1CCC[C@@]2(S(=O)(=O)c3ccc(Cl)cc3)c3c(F)ccc(F)c3OC[C@@H]12 | 4 | 2 | 3 |  |
| CCN(C[C@@H]1CCC[C@@]2(S(=O)(=O)c3ccc(C(F)(F)F)cc3)c3c(F)ccc(F)c3OC[C@@H]12)S(=O)(=O)C(F)(F)F | 42 | 97 | 21 |  |
| CCN(C[C@@H]1CCC[C@@]2(S(=O)(=O)c3ccc(Cl)cc3)c3c(F)ccc(F)c3OC[C@@H]12)S(C)(=O)=O | 12 | 5.5 | 5 |  |
| O=S(=O)(N(C[C@@H]1CCC[C@@]2(S(=O)(=O)c3ccc(Cl)cc3)c3c(F)ccc(F)c3OC[C@@H]12)C1CC1)C(F)(F)F | 21 | 15 | 9 |  |
| NS(=O)(=O)NC[C@@H]1CCC[C@@]2(S(=O)(=O)c3ccc(C(F)(F)F)cc3)c3c(F)ccc(F)c3OC[C@@H]12 | 6 | 18.7 | 4 |  |
| O=S1(=O)CCCCN1C[C@@H]1CCC[C@@]2(S(=O)(=O)c3ccc(C(F)(F)F)cc3)c3c(F)ccc(F)c3OC[C@@H]12 |  | 122 |  |  |
| O=S(=O)(NC[C@@H]1CCC[C@@]2(S(=O)(=O)c3ccc(Cl)cc3)c3c(F)ccc(F)c3OC[C@@H]12)N1CCCCC1 | 19 | 6 | 11 |  |
| O=S(=O)(NC[C@@H]1CCC[C@@]2(S(=O)(=O)c3ccc(Cl)cc3)c3c(F)ccc(F)c3OC[C@@H]12)c1c(F)cccc1F | 32 | 13 | 17 |  |
| O=S1(=O)CCCN1C[C@@H]1CCC[C@@]2(S(=O)(=O)c3ccc(C(F)(F)F)cc3)c3c(F)ccc(F)c3OC[C@@H]12 | 72 | 90 | 25 |  |
| O=S(=O)(NC[C@@H]1CCC[C@@]2(S(=O)(=O)c3ccc(Cl)cc3)c3c(F)ccc(F)c3OC[C@@H]12)c1ccccc1 | 128 | 61 | 46 |  |
| O=S(=O)(NC[C@@H]1CCC[C@@]2(S(=O)(=O)c3ccc(Cl)cc3)c3c(F)ccc(F)c3OC[C@@H]12)C1CCCCC1 | 60 | 55 | 20 |  |
| O=S(=O)(NC[C@@H]1CCC[C@@]2(S(=O)(=O)c3ccc(Cl)cc3)c3c(F)ccc(F)c3OC[C@@H]12)N1CCOCC1 | 6 | 3.4 | 3 |  |
| NS(=O)(=O)NC[C@@H]1CCC[C@@]2(S(=O)(=O)c3ccc(Cl)cc3)c3c(F)ccc(F)c3OC[C@@H]12 | 1 | 2 | 1 |  |
| CS(=O)(=O)N(C[C@@H]1CCC[C@@]2(S(=O)(=O)c3ccc(Cl)cc3)c3c(F)ccc(F)c3OC[C@@H]12)C1CC1 | 6 | 3.3 | 4 |  |
| O=S(=O)(NC[C@@H]1CCC[C@@]2(S(=O)(=O)c3ccc(Cl)cc3)c3c(F)ccc(F)c3OC[C@@H]12)N1CCCC1 | 5 | 3.3 | 3 |  |
| CN(C)S(=O)(=O)NC[C@@H]1CCC[C@@]2(S(=O)(=O)c3ccc(C(F)(F)F)cc3)c3c(F)ccc(F)c3OC[C@@H]12 | 12.7 | 6.8 | 5.4 |  |
| O=S(=O)(CC(F)(F)F)NC[C@@H]1CCC[C@@]2(S(=O)(=O)c3ccc(C(F)(F)F)cc3)c3c(F)ccc(F)c3OC[C@@H]12 | 22.7 | 25 | 8 |  |

| Compound | IC50 [1] [nM] | IC50 [2] [nM] | IC50 [3] [nM] | also measured |
| --- | --- | --- | --- | --- |
| O=S(=O)(NC[C@@H]1CCC[C@@]2(S(=O)(=O)c3ccc(Cl)cc3)c3c(F)ccc(F)c3OC[C@@H]12)c1cccs1 | 45 | 16.7 | 18 |  |
| CCN(C[C@@H]1CCC[C@@]2(S(=O)(=O)c3ccc(C(F)(F)F)cc3)c3c(F)ccc(F)c3OC[C@@H]12)S(C)(=O)=O | 18.5 | 34 | 7.4 |  |
| CCCCS(=O)(=O)NC[C@@H]1CCC[C@@]2(S(=O)(=O)c3ccc(Cl)cc3)c3c(F)ccc(F)c3OC[C@@H]12 | 29 | 13 | 13 |  |
| CCN(C[C@@H]1CCC[C@@]2(S(=O)(=O)c3ccc(Cl)cc3)c3c(F)ccc(F)c3OC[C@@H]12)S(=O)(=O)C1CC1 | 25 | 20.5 | 9 |  |
| CCN(C[C@@H]1CCC[C@@]2(S(=O)(=O)c3ccc(C(F)(F)F)cc3)c3c(F)ccc(F)c3OC[C@@H]12)S(=O)(=O)C1CC1 | 46.7 | 83 | 21 |  |
| CCS(=O)(=O)NC[C@@H]1CCC[C@@]2(S(=O)(=O)c3ccc(C(F)(F)F)cc3)c3c(F)ccc(F)c3OC[C@@H]12 | 5.5 | 20 | 1.6 |  |
| O=S1(=O)NCCN1C[C@@H]1CCC[C@@]2(S(=O)(=O)c3ccc(C(F)(F)F)cc3)c3c(F)ccc(F)c3OC[C@@H]12 |  | 37.7 |  |  |
| CC(C)S(=O)(=O)NC[C@@H]1CCC[C@@]2(S(=O)(=O)c3ccc(Cl)cc3)c3c(F)ccc(F)c3OC[C@@H]12 | 12 | 5.2 | 5 |  |
| CS(=O)(=O)N(C[C@@H]1CCC[C@@]2(S(=O)(=O)c3ccc(C(F)(F)F)cc3)c3c(F)ccc(F)c3OC[C@@H]12)C1CC1 | 9 | 5.8 | 6 |  |
| O=S(=O)(NC[C@@H]1CCC[C@@]2(S(=O)(=O)c3ccc(C(F)(F)F)cc3)c3c(F)ccc(F)c3OC[C@@H]12)C1CC1 | 17.5 | 19.7 | 6.3 |  |
| CCS(=O)(=O)N(C[C@@H]1CCC[C@@]2(S(=O)(=O)c3ccc(C(F)(F)F)cc3)c3c(F)ccc(F)c3OC[C@@H]12)C1CC1 | 29.5 | 28 | 14.2 |  |
| O=S(=O)(N(C[C@@H]1CCC[C@@]2(S(=O)(=O)c3ccc(C(F)(F)F)cc3)c3c(F)ccc(F)c3OC[C@@H]12)C1CC1)C(F)(F)F | 15.3 | 35.3 | 14.2 |  |
| O=S(=O)(NC[C@@H]1CCC[C@@]2(S(=O)(=O)c3ccc(Cl)cc3)c3c(F)ccc(F)c3OC[C@@H]12)C1CC1 | 4 | 3.1 | 4 |  |
| O=S(=O)(NC[C@@H]1CCC[C@@]2(S(=O)(=O)c3ccc(Cl)cc3)c3c(F)ccc(F)c3OC[C@@H]12)C(F)(F)F | 18 | 12 | 9 | inhibition in vivo at 10 mg/kg (Mus musculus [10]): 48%; inhibition in vivo at 10 mg/kg (Mus musculus [11]): 86% |
| CCCS(=O)(=O)NC[C@@H]1CCC[C@@]2(S(=O)(=O)c3ccc(Cl)cc3)c3c(F)ccc(F)c3OC[C@@H]12 | 12 | 5.5 | 6 |  |
| CS(=O)(=O)NC[C@@H]1CCC[C@@]2(S(=O)(=O)c3ccc(C(F)(F)F)cc3)c3c(F)ccc(F)c3OC[C@@H]12 | 12 | 13 | 3.6 | concentration at 6 h [4]: 80 ng/g; Kp [5]: 0.73; Papp [6]: 42.1 ×10⁻⁶ cm/s; inhibition (INH) [7]: Not Active; IC50 (Cytochrome P450 3A4): > 30000 nM; AUC at 6 h [8]: 2010 ng·h/mL; Activity [9]: inactive; fraction unbound (Homo sapiens): 0.019 |
| CN(C)S(=O)(=O)NC[C@@H]1CCC[C@@]2(S(=O)(=O)c3ccc(Cl)cc3)c3c(F)ccc(F)c3OC[C@@H]12 | 2 | 2.7 | 1 |  |
| CCN(CC)S(=O)(=O)NC[C@@H]1CCC[C@@]2(S(=O)(=O)c3ccc(Cl)cc3)c3c(F)ccc(F)c3OC[C@@H]12 | 6 | 9 | 3 |  |
| O=S(=O)(CC(F)(F)F)NC[C@@H]1CCC[C@@]2(S(=O)(=O)c3ccc(Cl)cc3)c3c(F)ccc(F)c3OC[C@@H]12 | 16 | 7.8 | 4 |  |
| CS(=O)(=O)NC[C@@H]1CCC[C@@]2(S(=O)(=O)c3ccc(Cl)cc3)c3c(F)ccc(F)c3OC[C@@H]12 | 2 | 2.5 | 2 |  |
